Each structure is given as a SMILES string.

One experiment addresses T1, Lethal factor (Bacillus anthracis) (UniProt P15917).
T1 sequence (whole entry): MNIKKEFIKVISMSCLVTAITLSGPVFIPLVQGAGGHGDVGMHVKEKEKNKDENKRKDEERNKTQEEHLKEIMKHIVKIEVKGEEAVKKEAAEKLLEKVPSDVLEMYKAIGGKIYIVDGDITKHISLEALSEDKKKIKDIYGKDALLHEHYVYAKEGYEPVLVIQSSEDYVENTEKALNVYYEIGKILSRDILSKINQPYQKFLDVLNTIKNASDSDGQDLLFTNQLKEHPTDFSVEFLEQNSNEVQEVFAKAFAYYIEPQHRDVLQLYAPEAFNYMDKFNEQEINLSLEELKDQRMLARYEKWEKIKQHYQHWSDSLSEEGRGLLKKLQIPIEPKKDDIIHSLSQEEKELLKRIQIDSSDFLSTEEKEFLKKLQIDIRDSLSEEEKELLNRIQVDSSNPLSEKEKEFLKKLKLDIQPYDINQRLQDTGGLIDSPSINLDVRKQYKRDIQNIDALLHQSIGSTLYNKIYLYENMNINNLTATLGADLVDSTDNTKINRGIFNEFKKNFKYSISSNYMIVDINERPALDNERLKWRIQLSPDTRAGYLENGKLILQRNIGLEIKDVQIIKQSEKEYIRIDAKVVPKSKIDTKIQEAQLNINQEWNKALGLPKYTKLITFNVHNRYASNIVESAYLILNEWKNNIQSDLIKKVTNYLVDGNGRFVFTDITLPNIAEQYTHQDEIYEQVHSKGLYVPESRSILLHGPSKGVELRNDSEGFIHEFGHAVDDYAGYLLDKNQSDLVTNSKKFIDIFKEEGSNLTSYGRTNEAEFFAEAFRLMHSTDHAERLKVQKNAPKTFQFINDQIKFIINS
The experiment can be described thus: Inhibition of Bacillus anthracis lethal factor using protease substrate-2 assessed as release of p-nitroaniline at 10 uM measured for 10 mins by spectrophotometric assay. The gist of the method:
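Single fixed inhibitor concentration. A405 (p-nitroaniline release) followed 10 min after LF addition. % inhibition from initial velocity versus no-inhibitor control. Mean of three experiments.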
The term inhibition denotes how much of the control response was suppressed. `O=C(/C=C/c1ccco1)N[C@H]1C[C@H](C(=O)NO)N(S(=O)(=O)c2ccc(Cl)c(Cl)c2)C1`: the inhibition is 22%.

Turning to `COc1ccc(C(=O)N[C@H]2C[C@H](C(=O)NO)N(S(=O)(=O)c3ccc(Cl)c(Cl)c3)C2)c(OC)c1`, the inhibition is 11%.

Turning to `O=C(NO)[C@H]1C[C@@H](n2cc(-c3ccccc3)nn2)CN1S(=O)(=O)c1ccc(Cl)c(Cl)c1`, the inhibition worked out at 8%.

Take `O=C(N[C@@H]1C[C@H](C(=O)NO)N(S(=O)(=O)c2ccc(Cl)c(Cl)c2)C1)c1cccs1`: the inhibition is 27%.

For `COc1ccc(C(=O)N[C@@H]2C[C@H](C(=O)NO)N(S(=O)(=O)c3ccc(Cl)c(Cl)c3)C2)c(OC)c1`, the inhibition stood at 65%.

As to `O=C(NO)[C@H]1C[C@H](OCc2ccccc2)CN1S(=O)(=O)c1ccc(Cl)c(Cl)c1`, the inhibition is 16%.

Turning to `O=C(N[C@H]1C[C@H](C(=O)NO)N(S(=O)(=O)c2ccc(Cl)c(Cl)c2)C1)c1cccs1`, the inhibition came out at 46%.

Take `O=C(NO)[C@H]1C[C@@H](OCc2ccccc2)CN1S(=O)(=O)c1ccc(Cl)c(Cl)c1`: the inhibition was 50%.

Another experiment deals with T2, Lethal factor (Bacillus anthracis, UniProt P15917).
T2 sequence (P15917 whole entry): T1 sequence (whole entry)
The experiment can be described thus: Inhibition of Bacillus anthracis lethal factor using protease substrate-2 assessed as release of p-nitroaniline measured for 10 mins by spectrophotometric assay. The gist of the method:
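10 nM LF with lethal factor protease substrate II (pNA-tagged peptide) in 250 mM Na2HPO4, 150 mM NaCl, pH 7.4, 25 °C. A405 followed 10 min after enzyme addition. Inhibitor at five concentrations starting at 500 nM. IC50 by non-linear regression of the dose-response data. Experiments repeated twice.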
For orientation: IC50 means the concentration at which inhibition is half-maximal. Take `COc1ccc(C(=O)N[C@@H]2C[C@H](C(=O)NO)N(S(=O)(=O)c3ccc(Cl)c(Cl)c3)C2)c(OC)c1`: the IC50 turned out to be 2.1 µM.

`O=C(NO)[C@H]1[C@@H](OCc2ccccc2)CCN1S(=O)(=O)c1ccc(Cl)cc1`: the concentration for half-maximal inhibition (IC50) worked out at 1.7 µM.

Turning to `CCCCCCO[C@H]1CCN(S(=O)(=O)c2ccc(Cl)cc2)[C@H]1C(=O)NO`, the IC50 was above 10 µM.

Turning to `O=C(NO)[C@H]1C[C@@H](OCc2ccccc2)CN1S(=O)(=O)c1ccc(Cl)c(Cl)c1`, the IC50 was 9.5 µM.

`O=C(NO)[C@H]1[C@@H](OCc2ccccc2)CCN1S(=O)(=O)c1ccc(Cl)c(Cl)c1`: the IC50 worked out at 1.4 µM.

The values above are taken from ChEMBL document CHEMBL2086233, “D-proline-based peptidomimetic inhibitors of anthrax lethal factor” (Eur J Med Chem, 2012).
